Source: PubChem
Most compounds without a hit are left out; they make up all but 6.7% or so of the library.
T cruzi inh: T. cruzi replication inhibition; T. cruzi beta-gal in NIH3T3, luminescence, 90 h; inhibition, % (test concentration not listed); 300,000 compounds, 1.4% hits; AID 1885;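 active = mean inhibition across valid replicates above about 55%, limit read from the data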;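 note: signal also drops with host cell toxicity which is not excluded here; higher percent means less beta-gal luminescence so fewer parasites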
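System: Mouse NIH/3T3 fibroblasts infected with β-gal-expressing T. cruzi Tulahuen C4 | Quantity: NIH/3T3 cells, 5,000 per well | Reagent: 5000 reporter trypomastigotes per well | Dosing: Compound pinned at 50 nL/well, DMSO | Schedule: 3 h host attachment, then at least 90 h co-culture | Detection: GalScreen luminescence, 60 min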
PREPL inh: inhibits the human prolyl oligopeptidase-like enzyme | 320,000 compounds, 0.68% hits | inhibition, % at 5.96 µM | Q4J6C6 | recombinant PREPL, fluorescence polarization activity-based probe | AID 2751; in the data active = inhibition above about 43%
Target sequence (Q4J6C6 whole entry, looked up): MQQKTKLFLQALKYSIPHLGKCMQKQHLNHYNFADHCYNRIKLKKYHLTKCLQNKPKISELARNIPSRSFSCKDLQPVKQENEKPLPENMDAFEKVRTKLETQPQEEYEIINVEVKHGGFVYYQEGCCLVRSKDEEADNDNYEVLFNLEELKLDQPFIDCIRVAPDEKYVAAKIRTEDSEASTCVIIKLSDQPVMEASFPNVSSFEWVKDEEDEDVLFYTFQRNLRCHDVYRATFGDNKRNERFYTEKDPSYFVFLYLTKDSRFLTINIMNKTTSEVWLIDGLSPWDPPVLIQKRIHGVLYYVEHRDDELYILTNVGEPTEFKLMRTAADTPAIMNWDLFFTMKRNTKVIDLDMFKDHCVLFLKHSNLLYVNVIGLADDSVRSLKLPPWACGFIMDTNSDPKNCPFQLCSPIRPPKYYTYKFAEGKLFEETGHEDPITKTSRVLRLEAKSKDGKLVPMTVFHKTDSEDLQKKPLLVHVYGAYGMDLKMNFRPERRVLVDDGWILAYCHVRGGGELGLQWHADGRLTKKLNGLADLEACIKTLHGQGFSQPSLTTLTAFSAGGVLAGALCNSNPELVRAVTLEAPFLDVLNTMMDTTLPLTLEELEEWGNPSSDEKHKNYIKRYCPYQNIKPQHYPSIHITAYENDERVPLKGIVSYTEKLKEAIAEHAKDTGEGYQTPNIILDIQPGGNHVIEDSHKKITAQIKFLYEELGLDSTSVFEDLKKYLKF
NR3A LBD binder: modulates the human NR3A ligand-binding domain. NR3A LBD differential scanning fluorimetry, Tm shift; 0% = protein alone, 100% = glycine-bound protein. Tm shift relative to glycine control, % at 25 µM. 340,000 compounds, 2.5% hits. AID 1259313;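 active = melting temperature shift of at least 10% of the positive control shift, at one fixed dose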
Beta apoptosis: blocks beta cell apoptosis; protection from apoptosis, % (concentration not given with the values); INS-1E cytokine-induced death, ATP luminescence, 48 h; percent of positive-control rescue, neutral wells zero; 300,000 compounds, 0.8% hits;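 active = Every replicate reaches about 75%, or at least half do and their mean reaches it too, limit read from the data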;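 note: higher means more ATP so stronger rescue from cytokine killing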
CHOP inhibitor: inhibitors of CHOP induction in ER stress response; CHO-K1 CHOP-promoter luciferase, tunicamycin-induced, 15-18 h; inhibition, % at 10 µM; 220,000 compounds, 3.8% hits;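 active = compounds that reduced the stress-induced luciferase reporter signal by more than about 70% of percent inhibition, limit read from the data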
CSC inhib: blocks cancer stem cells. inhibition, % at 7.5 µM. cancer stem cell-like cells viability, luminescence. 300,000 compounds, 1.1% hits. AID 2717; in the data active = inhibition above about 75%; tested in HMLE shEcad cells
Hits are given with their value; – = inactive; · = not tested or not shown.

SMILES	T cruzi inh	PREPL inh	NR3A LBD binder	Beta apoptosis	CHOP inhibitor	CSC inhib
O=C(Nc1ccccc1C(=O)O)c1cc(S(=O)(=O)N2CCCCC2)c(Cl)cc1Cl	58.1	–	–	–	·	–
CCN(CC)CCCNC(=O)C1CCN(C(=O)c2oc3cc4sc(N(C)C)nc4cc3c2C)CC1	–	–	–	–	·	–
S=C(NN=C(c1ccccc1)c1ccccn1)N(Cc1ccccn1)Cc1ccccn1	·	·	–	·	·	·
CN(CCOc1ccccc1)CC(=O)Nc1ccc(S(=O)(=O)N2CCCC2)cc1	56.9	–	–	–	–	–
CCOC(=O)c1sc(NC(=O)c2ccc(S(=O)(=O)N(C)C)cc2)cc1C	65	–	–	–	–	–
Cc1cccc(OCC(=O)NNC(=O)c2ccc3nc[nH]c3c2)c1	·	–	–	–	·	–
Cn1ncc([N+](=O)[O-])c1C(=O)Nc1ccc(-c2nc3ccccc3o2)cc1	–	–	–	–	–	–
NC(N)=NN=C1c2ccccc2-c2ccccc21	–	–	23	–	·	–
O=C(N/N=C\c1c(O)ccc2ccccc12)c1ccc(S(=O)(=O)N2CCCCC2)cc1	57.7	–	–	96.7	–	100.2
COc1ccc(COCC(O)CN2CCC(CN3C(=O)c4cccc5cccc(c45)C3=O)CC2)cc1OC (stereo unspecified)	–	–	–	–	–	–
N/C(=N\OC(=O)N1c2ccccc2Sc2ccccc21)c1ccccc1	82.4	–	–	–	–	–
CC(C)(C)c1ccc(/C=C/C(=O)NC2=NCCS2)cc1	–	–	12	·	82	–
COc1ccc(NC(=O)CSc2n[nH]c(C)c2[N+](=O)[O-])cc1	–	–	–	–	–	–
Cc1ccc(OCC(=O)Nc2cccnc2Cl)cc1C	–	–	–	–	·	–
O=C(NC(=S)N(Cc1ccccc1)c1ccccn1)C1CC1	–	–	17	–	–	–
CC(C)c1c(C(=O)N/N=C/c2ccoc2)nnn1-c1nonc1N	–	–	–	–	·	–
O=C(COc1ccc(/C=N/NC(=O)c2cccnc2)cc1)Nc1ccccc1	–	–	13	·	·	–
COc1ccc(N2CCN(C(=S)Nc3ccccc3OC)CC2)cc1	–	–	–	–	·	–
COc1cccc(CNC(=O)c2ccccc2-c2ccccc2)c1	–	–	–	–	·	–
Cc1cc(N2CCOCC2)nc(NCc2ccccc2)n1	–	–	–	–	–	–
CCc1cc(=O)oc2c3c(cc(OCC(=O)NCCN4CCOCC4)c12)OC(C)(C)CC3	–	–	–	–	·	–
O=C(COc1ccc(Br)cc1)Nc1ccc(N2CCOCC2)cc1N1CCOCC1	·	–	–	–	·	·
O=C(c1cc(C2CC2)nn1-c1ccccc1)N1CCN(S(=O)(=O)c2c(F)cccc2F)CC1	·	–	–	–	·	·
COc1cccc(CNC(=O)CN(c2ccc(C(C)C)cc2)S(=O)(=O)c2c(C)noc2C)c1	–	–	–	–	·	–
COc1cccc(C2(C)NC(=O)N(CC(=O)Nc3ccc(N4CCOCC4)cc3)C2=O)c1 (stereo unspecified)	·	–	–	–	·	·
SMILES	T cruzi inh	PREPL inh	NR3A LBD binder	Beta apoptosis	CHOP inhibitor	CSC inhib
COc1cc(-c2nc(-c3ccccc3)c(-c3ccc(F)cc3)[nH]2)cc2c1OCO2	–	–	–	–	70	–
NNc1nc(-c2ccccc2)cs1	63	–	–	–	–	–
Cc1ccc(-c2cc(C(=O)N/N=C/c3c(C)nn(-c4ccccc4)c3C)n[nH]2)s1	–	·	15	·	–	·
CCN=C1SC(C(=O)Nc2cccc(Cl)c2)CC(=O)N1CC (stereo unspecified)	–	–	–	–	–	–
CC(=O)/C=C1\N(C)c2ccc(C)cc2C1(C)C	66.1	–	–	98.6	–	–
CC(C)Cn1c(N)c(C(=O)COC(=O)/C=C/c2ccccc2)c(=O)n(C)c1=O	–	–	–	·	·	–
O=C(NC(=S)Nc1nc(-c2cccc([N+](=O)[O-])c2)cs1)c1cc(Cl)ccc1Cl	–	–	11	–	–	–
CCNC(=S)N1CCn2c(nc3ccccc32)C1	–	–	12	–	–	–
Oc1ccc(Cl)cc1CNCc1cccc2ccccc12	·	–	–	–	·	–
CC/C=C(\NC(C)=O)c1ccccc1	·	–	–	–	·	–
c1ccc(CCCNCCCn2cnc3c(OCc4ccccc4)ncnc32)cc1	·	·	–	·	·	·
Cc1ccc2cc(NC(=O)c3cccc(F)c3)ccc2n1	–	–	–	–	–	–
O=C(CCNc1ccc(F)cc1)c1cc2ccccc2o1	73	–	–	–	–	–
